# A selection: hits, their analogues and other compounds. The true share with any hit is near 4.3%.
# Beta2AR agonist: agonists of human beta-2 adrenergic receptor inducing internalization; P07550; Am2.2-beta2AR cells, FAP receptor internalization, flow cytometry; response, % (no concentration beside the values); actives 0.43% (n = 340,000);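 active = response above a set limit, near 3 SD of response in nonfluorescent compounds, cut at about 42% in these data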
# Target sequence (P07550 whole entry, looked up): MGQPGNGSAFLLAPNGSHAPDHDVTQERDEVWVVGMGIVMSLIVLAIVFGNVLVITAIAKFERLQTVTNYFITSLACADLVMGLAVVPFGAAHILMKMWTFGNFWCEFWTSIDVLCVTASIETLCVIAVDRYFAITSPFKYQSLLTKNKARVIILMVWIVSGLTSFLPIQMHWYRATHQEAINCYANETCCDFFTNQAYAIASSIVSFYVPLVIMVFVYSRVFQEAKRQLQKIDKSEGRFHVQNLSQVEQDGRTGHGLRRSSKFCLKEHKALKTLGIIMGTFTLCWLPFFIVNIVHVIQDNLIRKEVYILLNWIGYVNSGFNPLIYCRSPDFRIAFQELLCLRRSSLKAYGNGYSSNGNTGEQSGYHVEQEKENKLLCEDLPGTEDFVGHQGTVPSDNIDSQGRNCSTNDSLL
# MC4R ag barr: agonists of human melanocortin 4 receptor (MC4R) beta-arrestin; activation, % at 8.9 µM; P32245; actives 0.98% (n = 360,000); U2OS MC4R beta-arrestin complementation, luminescence; percent of melanotan II response, DMSO zero;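 active = activation above a per-plate cutoff, the mean activation of sample wells on that plate plus 3 SD, cut at about 8% in these data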
# HTR2A ag: activates the mouse 5-HT2A serotonin receptor. P35363. CHO-K1 mHTR2A beta-arrestin complementation, luminescence; percent of 30 µM serotonin response. activation, % at 7.6 µM. actives 0.66% (n = 360,000). AID 624169;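 active = activation above a run cutoff, the mean activation of all tested compounds plus 3 SD, cut at about 14% in these data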;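 note: 0% = plate median of compound wells and 100% = 30 µM serotonin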
# MC4R antag cAMP: blocks human MC4R cAMP signaling; P32245; MC4R-expressing cells, MTII-stimulated cAMP, LANCE TR-FRET; inhibition, % at 6.5 µM; actives 0.48% (n = 360,000); AID 540295;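 active = inhibition above its plate's cutoff, the mean of tested wells on that plate plus 3 SD, cut at about 29% in these data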;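 note: 0% = Melanotan II alone and 100% = Melanotan II plus saturating MCL0020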
#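 System – human MC4R-expressing U2OS cells · Also added – Melanotan II · Dosing – one concentration, 6.5 µM nominal · Timing – 30-min compound, 1-h challenge, 1-h detection, room temperature · Measured by – Eu-cAMP/anti-cAMP TR-FRET, emission 671 nm · Replicates – singlicate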
# TAAR1 agonist: agonists of human TAAR1 | CHO RD-HGA16 TAAR1, Fluo-8 calcium fluorescence; vehicle wells 0%, saturating PEA agonist 100% | Q96RJ0 | activation, % at 3 µM | actives 0.99% (n = 360,000);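 active = activation above the mean activation of all test compounds in the run plus 3 SD, cut at about 38% in these data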
#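 Benchmarks: low control DMSO, high control PEA (EC100); System: CHO RD-HGA16 cells carrying human TAAR1 plus Gα16; Detection: Fluo-8 fluorescence, 5 s baseline then 140 s kinetic read; Schedule: 17-24 h plating, Fluo-8 75 min 37 °C, 30 min RT; Read-out basis: % activation from peak over basal fluorescence ratio, DMSO-to-PEA scaled.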
# TAAR1 antag: antagonists of human TAAR1. Q96RJ0. CHO RD-HGA16 TAAR1, Fluo-8 calcium fluorescence, antagonist. inhibition, % at 3 µM. actives 1.5% (n = 360,000). AID 624466;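 active = inhibition above a per-plate cutoff, the mean inhibition of test compounds on that plate plus 3 SD, cut at about 49% in these data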;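 note: 0% = DMSO plus EC80 beta-PEA response and 100% = DMSO alone without agonist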
#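 Test system – hTAAR1-expressing CHO RD-HGA16 cells, Gα16-coupled · Also added – β-PEA at EC80 concentration, post-compound challenge · Compound – 3 µM, single point · Incubation – dye loading 75 min at 37 °C, then 30 min room temperature · Measured by – Fluo-8 intracellular calcium dye fluorescence, real-time kinetic reads · Benchmarks – vehicle and agonist controls · Replicates – singlicate, one well per test compound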
# TAAR1 nonsel count: nonselective antagonist in TAAR1 antagonist counter-screen; counterscreen cell line, calcium fluorescence, antagonist mode; actives 77% (n = 2,400); shares compounds with TAAR1 antag; inhibition, % at 3 µM; in the data active = inhibition above about 22%;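 note: CHO-Ga16 host cells stimulated with ATP at an EC80 level; 0% = agonist EC80 plus vehicle and 100% = vehicle without agonist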
# TAAR1 ant conf: confirmation of human TAAR1 antagonists | actives 40% (n = 2,400) | shares compounds with TAAR1 antag | inhibition, % at 3 µM | TAAR1-expressing cells, fluorescence antagonist read-out; in the data active = inhibition above about 49%;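 note: CHO-Ga16 host cells challenged with agonist PEA near its EC80; 0% = agonist at EC80 plus vehicle and 100% = vehicle with no agonist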
# Ga16 nonsel ag: nonselective Ga16 agonism, counter-screen | shares compounds with TAAR1 antag | Ga16-expressing cells, calcium fluorescence, agonist counterscreen | activation, % at 3 µM | actives 18% (n = 2,400); in the data active = activation above about 12%;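 note: 0% = vehicle wells and 100% = saturating stimulus response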
# TAAR1 ag count: TAAR1 agonism, antagonist counter-screen | shares compounds with TAAR1 antag | hTAAR1 cell line, fluorescence activation, agonist mode | activation, % at 3 µM | actives 2% (n = 2,400) | AID 651955; in the data active = activation above about 37%;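 note: CHO cells stably expressing TAAR1 with calcium dye readout; 0% = DMSO vehicle and 100% = full agonist response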
# Numbers without * were called inactive; · = no result shown.
SMILES,Beta2AR agonist,MC4R ag barr,HTR2A ag,MC4R antag cAMP,TAAR1 agonist,TAAR1 antag,TAAR1 nonsel count,TAAR1 ant conf,Ga16 nonsel ag,TAAR1 ag count
CN(C)S(=O)(=O)c1ccc(NC(=O)c2cc(-c3cccs3)nc3ccccc23)cc1,5,-2,0,4,18,42,·,·,·,·
CCC(C)N(C(=O)c1csnn1)C(C(=O)NCc1ccc(F)cc1)c1ccccc1F (configuration not stated),7,-3,-4,4,6,-9,·,·,·,·
Cc1ccc(/C=C/C(=O)N2CCN(S(=O)(=O)c3c(C)c(C)cc(C)c3C)CC2)o1,4,-2,-1,22,-3,14,·,·,·,·
CCCn1c(NC(=O)c2ccc(Cl)c(S(=O)(=O)N3CCCC3)c2)nc2ccccc21,-4,-2,-3,9,10,57*,38*,34,11,0
CC(C)N(c1cc(=O)nc2ccccn12)C(C)C,·,·,·,·,0,10,·,·,·,·
CCNC(=S)N/N=C/c1cc(C)n(-c2ccc(Cl)cc2)c1C,-9,-3,-6,-28,11,101*,12,77*,8,24
Cc1ccc(C(=O)N[C@H](C(=O)Nc2cccc(S(=O)(=O)N3CCOCC3)c2)C(C)C)cc1,·,-1,-4,6,-2,-22,·,·,·,·
Cc1cc(CNC(=O)c2cc(-c3ccccc3)nc3ccccc23)nn1C,3,-3,0,-4,8,52*,24*,43,10,9
CC(C)C(=O)NC(=S)Nc1ccccc1N1CCN(C(=O)c2ccc(Cl)cc2)CC1,11,-2,3,17,17,81*,38*,58*,14*,15
CN(C)C(CNC(=O)CNC(=O)c1ccc2ccccc2c1)c1ccccc1 (configuration not stated),2,-2,-10,-2,2,-3,·,·,·,·
Cc1cc2[nH]c3c(c[n+](C)c4ccccc34)c2cc1C,19,4,-2,17,1,-1,·,·,·,·
O=C(CCC1CCCCC1)Nc1ccc(C(=O)c2ccncc2)cc1,-1,-1,1,0,7,66*,36*,56*,11,11
CN(Cc1ccccc1)C(=O)c1cccc(NC(=O)Cc2cccc(NC(=O)C3CCN(C(=O)CCc4ccccc4)CC3)c2)c1,·,·,·,·,6,-3,·,·,·,·
COc1ccccc1N1CCN(C(=O)c2oc3c(c2C)C(=O)CC(C)(C)C3)CC1,2,1,2,9,14,75*,32*,56*,11,11
Cc1cccc(-c2cc(C(=O)Nc3cccnc3)c3ccccc3n2)c1,3,1,-4,1,1,58*,17,28,5,3
O=C(NCCO)c1nc(C(=O)c2ccccc2)c2ccccc2n1,-4,-1,-7,-6,3,0,·,·,·,·
CCN(CC(=O)Nc1ccccc1OC)CC(=O)Nc1c(Cl)ccc(C)c1Cl,5,-1,-4,12,12,58*,22*,40,8,8
CCOc1ccc2[nH]c(=O)c(CN(Cc3cccs3)Cc3nnnn3C(C)(C)CC)cc2c1,-1,2,1,8,12,55*,13,37,5,14
CC(=O)c1cccc(NC(=O)c2ccc(-c3ccccc3[N+](=O)[O-])o2)c1,-16,0,-4,7,32,62*,24*,43,18*,18

# Screens deposited in PubChem BioAssay by several laboratories.
